What all share (assay type): functional
The subject of assay [1] is SH-SY5Y. Kind of assay: Neuroprotective activity against rotenone/oligomycin-A-induced death in human SH-SY5Y cells assessed as protective effect at 1 uM after 2 hrs by MTT assay. A digest of the protocol: (§1)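 Human SH-SY5Y neuroblastoma cells, low passage (<13), grown in 1:1 Ham's F-12/EMEM with 10% heat-inactivated FBS. Seeded at 1×10⁵ cells/well and treated before confluence in EMEM with 1% FBS. Insult was 30 µM rotenone plus 10 µM oligomycin-A for 24 h. Viability read by MTT (2 h, 37 °C, dark), then lysis and absorbance at 540 nm.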

The subject of assay [2] is SH-SY5Y. Nature of the assay: Neuroprotective activity against rotenone/oligomycin-A-induced death in human SH-SY5Y cells assessed as increase of cell viability at 1 uM after 2 hrs by MTT assay. A digest of the protocol:
as §1
Background: Tetrazolium dyes change colour on reduction, which living cells bring about.

Assay [3] is described as follows: Antioxidant activity assessed as trolox equivalents of peroxyl radical scavenging activity by ORAC assay. A digest of the protocol: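 Fluorescein (70 nM) with 2,2'-azobis(2-methylpropionamidine) dihydrochloride (12 mM) and antioxidant in 75 mM phosphate buffer pH 7.4 at 37 °C. Fluorescence recorded every minute for 98 min. Net AUC taken against the blank and plotted against concentration; slope divided by the slope of the Trolox curve from the same assay. Duplicate wells, at least three independent assays.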

Assay [4] is described as follows: Antioxidant activity assessed as hydroxyl radical scavenging activity at 50 uM after 2 hrs by benzoic acid method. In outline: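 Hydroxyl radical from a Fenton reaction (Fe2+ plus H2O2 10 mmol) hydroxylates benzoate to fluorescent hydroxybenzoates. Incubation 2 h at 37 °C with or without nitrone; fluorescence read at excitation 305 nm, emission 407 nm. RSA% relative to no-nitrone control. Quadruplicate wells, at least three independent runs; mean ± SEM.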

Assay [5] relates to Radical scavenging activity. Nature of the assay: Antioxidant activity of the compound assessed as DPPH radical scavenging activity at 0.5 mM after 2 hrs. A digest of the protocol: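 DPPH radical mixed with nitrone and held 2 h at room temperature in the dark. DPPH absorbance read at 517 nm. RSA% = 100 × (A0 − Ai)/A0, with A0 and Ai the absorbance without and with nitrone. Quadruplicate wells, at least three independent runs; mean ± SEM.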
For orientation: DPPH is a stable violet radical that fades when it is reduced.

For a further assay, the system named is Mus musculus. Nature of the assay: Neuroprotective activity in NMRI mouse assessed as protection against t-BHP-induced lethality at 150 mg/kg, ip after 30 mins relative to control. The conditions noted are these: route intraperitoneal.
Assay [6] deals with Radical scavenging activity. Kind of assay: Antioxidant activity of the compound assessed as DPPH radical scavenging activity at 15 mM after 2 hrs. A digest of the protocol: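 DPPH radical added to test compound; mixture kept 2 h at room temperature in the dark, then absorbance read at 517 nm. RSA% = 100×(A0−Ai)/A0, where A0 and Ai are DPPH absorbance without and with compound. Quadruplicate wells, at least three independent runs; mean ± SEM.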

Assay [7] has as its system SH-SY5Y. Nature of the assay: Neuroprotective activity against rotenone/oligomycin-A-induced death in human SH-SY5Y cells assessed as increase of cell viability at 10 nM after 2 hrs by MTT assay. A digest of the protocol: as §1
The test system of assay [8] is SH-SY5Y. Nature of the assay: Neuroprotective activity against rotenone/oligomycin-A-induced death in human SH-SY5Y cells assessed as protective effect at 10 nM after 2 hrs by MTT assay. In outline: as §1
The subject of assay [9] is SH-SY5Y. Kind of assay: Neuroprotective activity against rotenone/oligomycin-A-induced death in human SH-SY5Y cells assessed as increase of cell viability at 1 mM after 2 hrs by MTT assay. In outline: as §1
The subject of assay [10] is SH-SY5Y. Kind of assay: Neuroprotective activity against rotenone/oligomycin-A-induced death in human SH-SY5Y cells assessed as protective effect at 1 mM after 2 hrs by MTT assay. In outline:
as §1

On to `C/[N+]([O-])=C/c1ccccc1`, for which the Activity with SH-SY5Y [1] came to 18.7%; in the assay with SH-SY5Y [2] it was 64.7%; in assay [4] it was 95.3%; in assay [5], 0.8%. The Activity (Trolox equivalents) in assay [3] is 0.

Take `CC(C)(C)/[N+]([O-])=C/c1ccccc1`: the Activity in the assay on SH-SY5Y [1] was determined as 18.6%; with Mus musculus, 73%; in the assay on SH-SY5Y [2] it was 69.6%; in assay [4], 94.9%; in [5], 1.4%. Further, the Activity (Trolox equivalents) in [3] was found to be 0.

In the case of `O=c1c(O)c(-c2ccc(O)c(O)c2)oc2cc(O)cc(O)c12`, the Activity in assay [6] came to 94.2%; in assay [4] it was 96.6%. Also, the Activity (Trolox equivalents) in assay [3] worked out at 10.5.

As to `COc1cc(Br)c(/C=[N+](\[O-])C(C)(C)C)cc1OC`, the Activity with SH-SY5Y [1] turned out to be 0%; with Mus musculus, 70%; in the assay on SH-SY5Y [2] it was 63.1%; in [4], 96.3%; in assay [5], 0.8%. In addition, in assay [3], the Activity (Trolox equivalents) came to 0.03.

Regarding `COc1cc(/C=[N+](\[O-])Cc2ccccc2)ccc1O`, the Activity amounted to 16.9% in the assay on SH-SY5Y [1], 63.9% with SH-SY5Y [2], 96.9% in assay [4] and 88.2% in assay [5]. Moreover, in assay [3], the Activity (Trolox equivalents) worked out at 2.93.

With `CC(C)(C)/[N+]([O-])=C/c1cccnc1Br`, the Activity with SH-SY5Y [1] was determined as 24%; with Mus musculus, 76%; in the assay on SH-SY5Y [2], 60.1%; in [4], 95.1%; in assay [5], 3.9%. Further, the Activity (Trolox equivalents) in [3] was determined as 0.01.

Regarding `COc1ccc2[nH]cc(CCNC(C)=O)c2c1` [MELATONIN], the Activity in the assay with SH-SY5Y [7] stood at 59%; in the assay with SH-SY5Y [8], 17%.

For the molecule `COc1cc(/C=[N+](\[O-])Cc2ccccc2)c(Br)cc1O`, the Activity was determined as 13.4% in the assay on SH-SY5Y [1], 62.8% with SH-SY5Y [2], 95.7% in assay [4] and 40.7% in assay [5]. The Activity (Trolox equivalents) in [3] was 6.4.

In the case of `[O-]/[N+](=C\c1ccccc1)Cc1ccccc1`, the Activity was 18.4% with SH-SY5Y [1]; 111% in the assay with Mus musculus; 70.8% in the assay with SH-SY5Y [2]; 95.7% in assay [4]; 0.6% in assay [5]. In addition, in [3], the Activity (Trolox equivalents) was 0.01.

As to `COc1cc(Br)c(/C=[N+](\[O-])Cc2ccccc2)cc1OC`, the Activity with SH-SY5Y [1] was 3%; in the assay on Mus musculus, 116%; in the assay on SH-SY5Y [2], 65.3%; in assay [4], 95.1%; in [5] it was 0.2%. In addition, in [3], the Activity (Trolox equivalents) amounted to 0.03.

For `CC(C)(C)/[N+]([O-])=C/c1c[nH]c2ccccc12`, the Activity with SH-SY5Y [1] worked out at 8%; in the assay with Mus musculus, 60%; with SH-SY5Y [2], 64.1%; in [5], 1.2%. Also, the Activity (Trolox equivalents) in assay [3] worked out at 3.69.

Consider `COc1cc(Br)c(/C=[N+](\[O-])Cc2ccccc2)cc1O`, for which the Activity with SH-SY5Y [1] was found to be 8.7%; in the assay with Mus musculus, 111%; in the assay with SH-SY5Y [2], 64.2%; in assay [4], 94.6%; in [5] it was 25.9%. In addition, in assay [3], the Activity (Trolox equivalents) was found to be 7.36.

As for `COc1ccc2c(c1)cc(/C=[N+](\[O-])C(C)(C)C)n2C`, the Activity in the assay with SH-SY5Y [1] was 4.4%; in the assay on Mus musculus it was 50%; with SH-SY5Y [2], 62.8%; in assay [5] it was 4.8%. Further, the Activity (Trolox equivalents) in assay [3] is 7.98.

In the case of `COc1cc(/C=C/C(=O)CC(=O)/C=C/c2ccc(O)c(OC)c2)ccc1O` [CURCUMIN], the results for the Activity (in [6]; with Mus musculus; in assay [4]) were 35%, 106% and 96.8%, respectively.

In the case of `CC(C)(C)/[N+]([O-])=C/c1cccnc1Cl`, the Activity in the assay on SH-SY5Y [1] is 0%; in the assay with Mus musculus it was 74%; in the assay with SH-SY5Y [2], 61.4%; in [4], 94.9%; in assay [5], 1.6%. In addition, the Activity (Trolox equivalents) in assay [3] is 0.01.

For `CC(=O)N[C@@H](CS)C(=O)O` [ACETYLCYSTEINE], the results for the Activity with SH-SY5Y [9] and with SH-SY5Y [10] were 63.1% and 25%, respectively.

Turning to `COc1cc(Br)c(/C=[N+](\[O-])C(C)(C)C)cc1O`, the Activity in the assay with SH-SY5Y [1] turned out to be 11%; in the assay on Mus musculus, 87%; in the assay with SH-SY5Y [2] it was 65%; in assay [4], 96.3%; in [5] it was 31.1%. Moreover, the Activity (Trolox equivalents) in [3] stood at 5.58.

As for `Cc1c(C)c2c(c(C)c1O)CCC(C)(C(=O)O)O2` (stereo not drawn), the Activity (Trolox equivalents) in assay [3] turned out to be 1. In addition, the Activity in assay [4] stood at 94.3%.

`COc1cc(/C=[N+](/C)[O-])ccc1O`: in [3], the Activity (Trolox equivalents) came to 3.35. Moreover, the Activity in [4] amounted to 96.5%; in assay [5], 87.6%.

The values above are taken from ChEMBL document CHEMBL1641473, “Synthesis, structure, theoretical and experimental in vitro antioxidant/pharmacological properties of α-aryl, N-alkyl nitrones, as potential agents for the treatment of cerebral ischemia” (2011).
